Key:
Adenosine receptor A1 [1] = target: T1, Adenosine receptor A1 (Bos taurus, UniProt P28190); experiment: Affinity for Adenosine A1 receptor using [125I]APNEA in calf brain.
T1 sequence (P28190 whole entry): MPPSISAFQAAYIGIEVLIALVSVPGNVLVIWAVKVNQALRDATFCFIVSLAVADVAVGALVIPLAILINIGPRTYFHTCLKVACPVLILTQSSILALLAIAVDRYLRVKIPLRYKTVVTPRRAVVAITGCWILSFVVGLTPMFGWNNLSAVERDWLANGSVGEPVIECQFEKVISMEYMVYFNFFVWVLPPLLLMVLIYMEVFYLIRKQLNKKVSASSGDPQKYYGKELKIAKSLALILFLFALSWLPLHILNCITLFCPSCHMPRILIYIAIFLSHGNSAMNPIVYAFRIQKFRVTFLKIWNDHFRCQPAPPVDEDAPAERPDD
Procedure, shortened: (§1)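 Bovine cerebral cortex membranes were pretreated with adenosine deaminase (0.5 unit/mL, 20 min, 37 °C). Membranes (40 µg) were incubated with 125I-APNEA and competitor for 1 h at 37 °C. Separation was by dilution in cold Tris-HCl/MgCl2/EDTA buffer, pH 8.26, with 0.02% Chaps, then glass-filter filtration and gamma counting. Nonspecific binding was defined with 10⁻⁵ M (R)-PIA.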

[2] = target: T2, Adenosine receptor A1 (Rattus norvegicus) (UniProt P25099); experiment: Percentage inhibition of [125I]APNEA binding to adenosine A1 receptor from rat brain after 45 min incubation at 500 nM
T2 sequence (whole entry): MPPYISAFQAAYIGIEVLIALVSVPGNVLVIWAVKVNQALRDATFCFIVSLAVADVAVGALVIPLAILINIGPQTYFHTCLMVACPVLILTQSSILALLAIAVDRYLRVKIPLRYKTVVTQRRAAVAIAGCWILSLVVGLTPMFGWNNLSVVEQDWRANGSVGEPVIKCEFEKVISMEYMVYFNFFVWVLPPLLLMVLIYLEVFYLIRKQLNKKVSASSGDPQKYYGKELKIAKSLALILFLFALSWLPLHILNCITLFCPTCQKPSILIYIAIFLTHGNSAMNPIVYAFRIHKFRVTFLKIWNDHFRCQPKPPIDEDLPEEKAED
Procedure, shortened: (§2)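 Adenosine deaminase-treated rat cerebral cortex membranes were exposed to the ligand for 45 min at 37 °C. They were washed three times, held in buffer with 10⁻⁴ M IBMX for 18 h at 25 °C, washed and re-treated with deaminase. Residual sites were measured by 125I-APNEA saturation (0.1–2.5 nM) against untreated membranes carried through the same procedure.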

[3] = target: T2, Adenosine receptor A1 (Rattus norvegicus); experiment: Inhibition of [125I]-APNEA binding to adenosine A1 receptor of rat brain at 50 nM; procedure, shortened: as §2
Adenosine A2 receptor [4] = target: T3, Adenosine A2 receptor (Rattus norvegicus, UniProt P29276+P30543); experiment: Inhibition of [3H]N-ethyladenosine-5'-uronamide binding to Adenosine A2 receptor of rat striatal membrane
Adenosine receptor A1 [5] = target: T4, Adenosine receptor A1 (Rattus norvegicus, UniProt P25099); experiment: Affinity for adenosine A1 receptor using [3H]N6-(phenylisopropyl)adenosine (R)-[3H]-PIA as a radioligand in rat brain.; type: tissue-based
T4 sequence (P25099 whole entry): T2 sequence (whole entry)

[6] = target: T5, Adenosine receptors; A1 & A2 (Rattus norvegicus) (UniProt P29276+P25099+P30543); experiment: Relative affinities for Adenosine A2 and Adenosine A1 receptors; type: protein assay
[7] = target: T2, Adenosine receptor A1 (Rattus norvegicus); details: 5 nM
[8] = target: T2, Adenosine receptor A1 (Rattus norvegicus); details: 5 nM; remark: listed apart in the source
Adenosine A2 receptor [9] = target: T3, Adenosine A2 receptor; experiment: Inhibitory affinity for Adenosine A2 receptor using [3H]N-ethyladenosine-5'-uronamide; type: protein assay
Adenosine receptor A1 [10] = target: T4, Adenosine receptor A1; experiment: Affinity for adenosine A1 receptor using [3H]-N6 -(phenylisopropyl)-adenosine (R)-[3H]-PIA in rat brain.; type: tissue-based
Procedure, shortened: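 Rat cerebral cortex membranes were incubated with 1 nM (R)-[3H]PIA and a range of competitor concentrations. Each point was run in triplicate, in at least three separate experiments.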

Adenosine receptor A1 [11] = target: T1, Adenosine receptor A1; experiment: Affinity for Adenosine A1 receptor using [N6-[(3-[125I]-iodo-4-aminophenyl)ethyl]adenosine in calf brain; type: tissue-based; procedure, shortened: as §1
[12] = target: T5, Adenosine receptors; A1 & A2 (Rattus norvegicus); experiment: Selectivity ratio between Ki for adenosine A2 and A1 receptors; type: protein assay
[13] = target: T2, Adenosine receptor A1 (Rattus norvegicus); details: 50 nM
[14] = target: T2, Adenosine receptor A1 (Rattus norvegicus); experiment: Percentage inhibition of [125I]-APNEA binding to adenosine A1 receptor from rat brain after 45 min incubation at 50 nM; procedure, shortened: as §2
[15] = target: T2, Adenosine receptor A1 (Rattus norvegicus); experiment: Percentage inhibition of [125I]-APNEA binding to Adenosine A1 receptor from rat brain after 45 min incubation at 50 nM
Procedure, shortened: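 Rat cerebral cortex membranes pretreated with adenosine deaminase (0.5 unit/mL, 20 min, 37 °C). Incubated with ligand at the stated concentration for 45 min at 37 °C, then washed three times in Tris/MgCl2/EDTA buffer pH 8.26 with 0.02% Chaps. Then 10⁻⁴ M IBMX for 18 h at 25 °C, washed twice and deaminase-treated again. Untreated membranes went through every step as controls.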

CCCn1c(=O)c2nc(-c3ccc(OCC(=O)NCCNC(=O)CCCCC(C)=O)cc3)[nH]c2n(CCC)c1=O
Ki (Adenosine receptor A1 [1]): 6.2 nM | inhibition [2]: 0%

CCCn1c(=O)c2nc(-c3ccc(OCC(=O)NCCNC(=O)CNC(=O)CCCN4C(=O)C=CC4=O)cc3)[nH]c2n(CCC)c1=O
inhibition [3]: 9%

CCCn1c(=O)c2nc(-c3ccc(OCC(=O)NCCNC(=O)CCCCCCC(=O)ON4C(=O)CCC4=O)cc3)[nH]c2n(CCC)c1=O
Ki (Adenosine A2 receptor [4]): 207 nM | inhibition [3]: 32%

O=C(Cc1ccc(Nc2ncnc3c2ncn3C2O[C@H](CO)[C@@H](O)[C@H]2O)cc1)ON1C(=O)CCC1=O (stereo partly drawn)
Ki (Adenosine receptor A1 [5]): 8.37 nM | inhibition [3]: 21%

CCCn1c(=O)c2nc(-c3ccc(OCC(=O)NCCNC(=O)CBr)cc3)[nH]c2n(CCC)c1=O
inhibition [3]: 16%

CCCn1c(=O)c2nc(-c3ccc(OCC(=O)NCCNC(=O)CCC(=O)ON4C(=O)CCC4=O)cc3)[nH]c2n(CCC)c1=O
inhibition [2]: 0%

CCCn1c(=O)c2nc(-c3ccc(OCC(=O)NCCN=C(S)Nc4cccc(N=C=S)c4)cc3)[nH]c2n(CCC)c1=O
Ratio [6]: 144 | Ki (Adenosine A2 receptor [4]): 343 nM | inhibition [7]: 49% | inhibition [2]: 94% | inhibition [8]: 67%

CCCn1c(=O)c2[nH]c(-c3ccc(OCC(=O)NCCNC(=S)Nc4ccc(C#N)cc4)cc3)nc2n(CCC)c1=O
Ki (Adenosine receptor A1 [5]): 16.6 nM

Cc1ccc(NC(=S)NCCNC(=O)Cc2ccc(NC(=O)Cc3ccc(Nc4ncnc5c4ncn5C4O[C@H](CO)[C@@H](O)[C@H]4O)cc3)cc2)cc1 (stereo partly drawn)
Ki (Adenosine receptor A1 [5]): 3.72 nM

O=C(CBr)NCCNC(=O)Cc1ccc(NC(=O)Cc2ccc(Nc3ncnc4c3ncn4C3O[C@H](CO)[C@@H](O)[C@H]3O)cc2)cc1 (stereo partly drawn)
Ratio [6]: 76 | Ki (Adenosine receptor A1 [5]): 8.3 nM | Ki (Adenosine A2 receptor [9]): 202 nM | inhibition [3]: 38%

N#Cc1ccc(N/C(S)=N/CCNC(=O)Cc2ccc(NC(=O)Cc3ccc(Nc4ncnc5c4ncn5C4O[C@H](CO)[C@@H](O)[C@H]4O)cc3)cc2)cc1 (stereo partly drawn)
Ki (Adenosine receptor A1 [10]): 2.66 nM

CCCn1c(=O)c2nc(-c3ccc(OCC(=O)NCCNC(=O)CCSSc4ccccn4)cc3)[nH]c2n(CCC)c1=O
inhibition [3]: 3%

O=C(Cc1ccc(NC(=O)Cc2ccc(Nc3ncnc4c3ncn4C3O[C@H](CO)[C@@H](O)[C@H]3O)cc2)cc1)NCCN=C=S (stereo partly drawn)
Ki (Adenosine receptor A1 [5]): 4.5 nM | Ki (Adenosine receptor A1 [1]): 4.2 nM

CCCn1c(=O)c2[nH]c(-c3ccc(OCC(=O)NCCNC(=O)CCCCCCC(=O)ON4C(=O)CCC4=O)cc3)nc2n(CCC)c1=O
Ki (Adenosine receptor A1 [11]): 23 nM

O=C(Cc1ccc(NC(=O)Cc2ccc(Nc3ncnc4c3ncn4C3O[C@H](CO)[C@@H](O)[C@H]3O)cc2)cc1)NCC/N=C(\S)Nc1ccc(F)cc1 (stereo partly drawn)
Ki (Adenosine receptor A1 [5]): 8.71 nM

CCCn1c(=O)c2nc(-c3ccc(OCC(=O)NCCN=C(S)Nc4ccc(OC)cc4)cc3)[nH]c2n(CCC)c1=O
Ki (Adenosine receptor A1 [5]): 33.2 nM

O=C(Cc1ccc(Nc2ncnc3c2ncn3C2O[C@H](CO)[C@@H](O)[C@H]2O)cc1)Nc1ccc(CC(=O)ON2C(=O)CCC2=O)cc1 (stereo partly drawn)
Ki (Adenosine receptor A1 [5]): 9.6 nM | inhibition [3]: 44%

CCCn1c(=O)c2[nH]c(-c3ccc(OCC(=O)NCCNC(=O)c4ccc(CBr)cc4)cc3)nc2n(CCC)c1=O
Ki (Adenosine receptor A1 [1]): 10.1 nM

COc1ccc(NC(=S)NCCNC(=O)Cc2ccc(NC(=O)Cc3ccc(Nc4ncnc5c4ncn5C4O[C@H](CO)[C@@H](O)[C@H]4O)cc3)cc2)cc1 (stereo partly drawn)
Ki (Adenosine receptor A1 [10]): 8.52 nM

CCCn1c(=O)c2nc(-c3ccc(OCC(=O)NCCNC(=O)CCCN4C(=O)C=CC4=O)cc3)[nH]c2n(CCC)c1=O
Ki (Adenosine receptor A1 [5]): 37.8 nM | inhibition [3]: 15%

CCCn1c(=O)c2nc(-c3ccc(OCC(=O)NCCN=C(S)Nc4ccc(S(=O)(=O)[O-])cc4)cc3)[nH]c2n(CCC)c1=O.[Na+]
Ki (Adenosine A2 receptor [4]): 1450 nM | Ki (Adenosine receptor A1 [5]): 367 nM | Ratio [12]: 3.95

O=C(Cc1ccc(NC(=O)Cc2ccc(Nc3ncnc4c3ncn4C3O[C@H](CO)[C@@H](O)[C@H]3O)cc2)cc1)NCC/N=C(\S)Nc1c(F)c(F)c(F)c(F)c1F (stereo partly drawn)
Ki (Adenosine receptor A1 [10]): 1.64 nM

CCCn1c(=O)c2nc(-c3ccc(OCC(=O)ON4C(=O)CCC4=O)cc3)[nH]c2n(CCC)c1=O
inhibition [3]: 10%

CCCn1c(=O)c2nc(-c3ccc(OCC(=O)NCCNC(=O)Cc4ccc(N/C(S)=N/c5ccc(N=C=S)cc5)cc4)cc3)[nH]c2n(CCC)c1=O
Ratio [6]: 26.2 | Ki (Adenosine A2 receptor [4]): 655 nM | inhibition [13]: 20%

CCCn1c(=O)c2[nH]c(-c3ccc(OCC(=O)NCCNC(=O)CNC(=O)CCCN4C(=O)C=CC4=O)cc3)nc2n(CCC)c1=O
Ki (Adenosine receptor A1 [10]): 23.2 nM

O=C(Cc1ccc(NC(=O)Cc2ccc(Nc3ncnc4c3ncn4C3O[C@H](CO)[C@@H](O)[C@H]3O)cc2)cc1)NCCNC(=S)Nc1cccc(N=C=S)c1 (stereo partly drawn)
Ki (Adenosine receptor A1 [5]): 0.867 nM

CCCn1c(=O)c2nc(-c3ccc(OCC(=O)NCCNC(=O)C/N=C(\S)Nc4ccc(N=C=S)cc4)cc3)[nH]c2n(CCC)c1=O
Ratio [6]: 69 | Ki (Adenosine A2 receptor [9]): 472 nM | inhibition [3]: 50%

O=C(Cc1ccc(NC(=O)Cc2ccc(Nc3ncnc4c3ncn4C3O[C@H](CO)[C@@H](O)[C@H]3O)cc2)cc1)NCCNC(=S)Nc1ccc(Br)cc1 (stereo partly drawn)
Ki (Adenosine receptor A1 [5]): 1.19 nM

O=C(Cc1ccc(NC(=O)Cc2ccc(Nc3ncnc4c3ncn4C3O[C@H](CO)[C@@H](O)[C@H]3O)cc2)cc1)NCCNC(=S)Nc1ccccc1F (stereo partly drawn)
Ki (Adenosine receptor A1 [5]): 6.75 nM

CCCn1c(=O)c2nc(-c3ccc(OCC(=O)NCCNS(=O)(=O)c4cccc(S(=O)(=O)Cl)c4)cc3)[nH]c2n(CCC)c1=O
Ratio [6]: 42 | inhibition [14]: 23% | Ki (Adenosine A2 receptor [4]): 105 nM

O=C(Cc1ccc(NC(=O)Cc2ccc(Nc3ncnc4c3ncn4C3O[C@H](CO)[C@@H](O)[C@H]3O)cc2)cc1)NCCNC(=S)Nc1ccc(N=C=S)cc1 (stereo partly drawn)
Ki (Adenosine receptor A1 [5]): 0.469 nM

CCCn1c(=O)c2[nH]c(-c3ccc(OCC(=O)NCCN)cc3)nc2n(CCC)c1=O [XANTHINE AMINE CONGENER]
Ki (Adenosine receptor A1 [11]): 0.3 nM

CCCn1c(=O)c2nc(-c3ccc(OCC(=O)NCCN=C(S)Nc4ccc(N=C=S)cc4)cc3)[nH]c2n(CCC)c1=O
Ratio [6]: 48.6 | Ki (Adenosine A2 receptor [4]): 321 nM | inhibition [15]: 63% | inhibition [2]: 73% | inhibition [3]: 29%

O=C(Cc1ccc(NC(=O)Cc2ccc(Nc3ncnc4c3ncn4C3O[C@H](CO)[C@@H](O)[C@H]3O)cc2)cc1)NCC/N=C(\S)Nc1ccc([N+](=O)[O-])cc1 (stereo partly drawn)
Ki (Adenosine receptor A1 [5]): 1.97 nM

CCCn1c(=O)c2nc(-c3ccc(OCC(=O)NCCN=C(S)Nc4ccc([N+](=O)[O-])cc4)cc3)[nH]c2n(CCC)c1=O
Ki (Adenosine receptor A1 [5]): 15.9 nM

CCCn1c(=O)c2nc(-c3ccc(OCC(=O)NCCN=C(S)Nc4ccc(F)cc4)cc3)[nH]c2n(CCC)c1=O
Ki (Adenosine receptor A1 [5]): 15.5 nM

CCCn1c(=O)c2nc(-c3ccc(OCC(=O)NCCNC(=O)c4ccc(CBr)cc4)cc3)[nH]c2n(CCC)c1=O
inhibition [3]: 15%

CCCn1c(=O)c2[nH]c(-c3ccc(OCC(=O)NCCNC(=O)Cc4ccc(NC(=S)Nc5ccc(N=C=S)cc5)cc4)cc3)nc2n(CCC)c1=O
Ki (Adenosine receptor A1 [5]): 25 nM

Source: ChEMBL document CHEMBL1124458, “Electrophilic derivatives of purines as irreversible inhibitors of A1 adenosine receptors” (J Med Chem, 1989)
